# Assay results from ChEMBL document CHEMBL1140876, “Synthesis and antibacterial property of quinolines with potent DNA gyrase activity” (2009).
# Activity calls are given as the source filed them. The rule behind the calls is not given here.
# How the values were obtained:
# Salmonella typhimurium [1] = test: Antimicrobial activity against Salmonella Typhimurium at 25 ug after 24 hrs by disk diffusion method; format: functional, Salmonella enterica subsp. enterica serovar Typhimurium; conditions: Salmonella enterica, read-out: IZ
# Procedure, shortened: (§1)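 Inoculum made in 0.85% saline against McFarland standard, swabbed evenly onto nutrient agar; sterile filter-paper discs set equidistant and loaded with equal volumes of drug at varying amounts; zone of inhibition measured after 24 h at 37 °C; ciprofloxacin reference.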
# Klebsiella pneumoniae [2] = test: Antimicrobial activity against Klebsiella pneumoniae at 20 ug after 24 hrs by disk diffusion method; format: functional; conditions: read-out: IZ; procedure, shortened: as §1
# Escherichia coli [3] = test: Antimicrobial activity against Escherichia coli at 15 ug after 24 hrs by disk diffusion method; format: functional; conditions: read-out: IZ; procedure, shortened: as §1
# Pseudomonas aeruginosa [4] = test: Antimicrobial activity against Pseudomonas aeruginosa at 20 ug after 24 hrs by disk diffusion method; format: functional; conditions: read-out: IZ; procedure, shortened: as §1
# [5] = Inhibition of DNA gyrase assessed as conversion of relaxed pBR322 to supercoiled form
# Procedure, shortened: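 Supercoiling in 15 µL reactions: gyrase assay buffer, 150 ng relaxed pBR322, 2–3 µL purified DNA gyrase, 3 h at 37 °C (E. coli); stopped with 50% glycerol/0.25% bromophenol blue; 1% agarose in 1× TBE pH 8.3, 90 V 3 h; ethidium bromide stain; supercoiled band brightness by densitometry. Ciprofloxacin comparator.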
# Bacillus subtilis [6] = test: Antimicrobial activity against Bacillus subtilis at 25 ug after 24 hrs by disk diffusion method; format: functional; conditions: read-out: IZ; procedure, shortened: as §1
# [7] = Inhibition of DNA gyrase assessed as pBR322 DNA relaxation at 2.5 uM
# Procedure, shortened: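 Gyrase (60 nM) was incubated with supercoiled pBR322 DNA (6 nM) and increasing compound concentrations (0, 0.1, 0.25, 0.5, 2.5) without ATP for 1 h at 37 °C. Relaxation of the supercoiled DNA was evaluated.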
# Klebsiella pneumoniae [8] = test: Antimicrobial activity against Klebsiella pneumoniae at 25 ug after 24 hrs by disk diffusion method; format: functional; conditions: read-out: IZ; procedure, shortened: as §1
# Klebsiella pneumoniae [9] = test: Antimicrobial activity against Klebsiella pneumoniae by broth microdilution assay; format: functional
# Procedure, shortened: (§2)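 Broth microdilution per NCCLS 1997 in 96-well plate; final inoculum 10^5 cfu/mL; incubated 35.7 °C in air 18–20 h; MIC read as lowest concentration with no visible growth.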
# Bacillus subtilis [10] = test: Antimicrobial activity against Bacillus subtilis at 10 ug after 24 hrs by disk diffusion method; format: functional; conditions: read-out: IZ; procedure, shortened: as §1
# Escherichia coli [11] = test: Antimicrobial activity against Escherichia coli at 10 ug after 24 hrs by disk diffusion method; format: functional; conditions: read-out: IZ; procedure, shortened: as §1
# Salmonella typhimurium [12] = test: Antimicrobial activity against Salmonella Typhimurium at 5 ug after 24 hrs by disk diffusion method; format: functional, Salmonella enterica subsp. enterica serovar Typhimurium; conditions: Salmonella enterica, read-out: IZ; procedure, shortened: as §1
# Salmonella typhimurium [13] = test: Antimicrobial activity against Salmonella Typhimurium at 10 ug after 24 hrs by disk diffusion method; format: functional, Salmonella enterica subsp. enterica serovar Typhimurium; conditions: Salmonella enterica, read-out: IZ; procedure, shortened: as §1
# Salmonella typhi = test: Antimicrobial activity against Salmonella typhi by broth microdilution assay; format: functional, Salmonella enterica subsp. enterica serovar Typhi; conditions: Salmonella enterica
# Procedure, shortened: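 Broth microdilution in 96-well plates following the NCCLS 1997 protocol. Final inoculum was 10^5 cfu/mL, with a control organism run alongside. Plates were incubated at 35.7 °C in air for 18–20 h. MIC is the lowest concentration with no visible growth.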
# Salmonella typhimurium [14] = test: Antimicrobial activity against Salmonella Typhimurium at 20 ug after 24 hrs by disk diffusion method; format: functional, Salmonella enterica subsp. enterica serovar Typhimurium; conditions: Salmonella enterica, read-out: IZ; procedure, shortened: as §1
# Staphylococcus aureus [15] = test: Antimicrobial activity against Staphylococcus aureus by broth microdilution assay; format: functional; procedure, shortened: as §2
# Bacillus subtilis [16] = test: Antimicrobial activity against Bacillus subtilis at 15 ug after 24 hrs by disk diffusion method; format: functional; conditions: read-out: IZ; procedure, shortened: as §1
# Klebsiella pneumoniae [17] = test: Antimicrobial activity against Klebsiella pneumoniae at 5 ug after 24 hrs by disk diffusion method; format: functional; conditions: read-out: IZ; procedure, shortened: as §1
# Pseudomonas aeruginosa [18] = test: Antimicrobial activity against Pseudomonas aeruginosa at 10 ug after 24 hrs by disk diffusion method; format: functional; conditions: read-out: IZ; procedure, shortened: as §1
# Staphylococcus aureus [19] = test: Antimicrobial activity against Staphylococcus aureus at 15 ug after 24 hrs by disk diffusion method; format: functional; conditions: read-out: IZ; procedure, shortened: as §1
# Escherichia coli [20] = test: Antimicrobial activity against Escherichia coli at 20 ug after 24 hrs by disk diffusion method; format: functional; conditions: read-out: IZ; procedure, shortened: as §1
# Staphylococcus aureus [21] = test: Antimicrobial activity against Staphylococcus aureus at 5 ug after 24 hrs by disk diffusion method; format: functional; conditions: read-out: IZ; procedure, shortened: as §1
# Klebsiella pneumoniae [22] = test: Antimicrobial activity against Klebsiella pneumoniae at 10 ug after 24 hrs by disk diffusion method; format: functional; conditions: read-out: IZ; procedure, shortened: as §1
# Staphylococcus aureus [23] = test: Antimicrobial activity against Staphylococcus aureus at 25 ug after 24 hrs by disk diffusion method; format: functional; conditions: read-out: IZ; procedure, shortened: as §1
# Staphylococcus aureus [24] = test: Antimicrobial activity against Staphylococcus aureus at 20 ug after 24 hrs by disk diffusion method; format: functional; conditions: read-out: IZ; procedure, shortened: as §1
# Bacillus subtilis [25] = test: Antimicrobial activity against Bacillus subtilis by broth microdilution assay; format: functional; procedure, shortened: as §2
# Pseudomonas aeruginosa [26] = test: Antimicrobial activity against Pseudomonas aeruginosa at 15 ug after 24 hrs by disk diffusion method; format: functional; conditions: read-out: IZ; procedure, shortened: as §1
# Escherichia coli [27] = test: Antimicrobial activity against Escherichia coli at 25 ug after 24 hrs by disk diffusion method; format: functional; conditions: read-out: IZ; procedure, shortened: as §1
# Klebsiella pneumoniae [28] = test: Antimicrobial activity against Klebsiella pneumoniae at 15 ug after 24 hrs by disk diffusion method; format: functional; conditions: read-out: IZ; procedure, shortened: as §1
# Salmonella typhimurium [29] = test: Antimicrobial activity against Salmonella Typhimurium at 15 ug after 24 hrs by disk diffusion method; format: functional, Salmonella enterica subsp. enterica serovar Typhimurium; conditions: Salmonella enterica, read-out: IZ; procedure, shortened: as §1
# Staphylococcus aureus [30] = test: Antimicrobial activity against Staphylococcus aureus at 10 ug after 24 hrs by disk diffusion method; format: functional; conditions: read-out: IZ; procedure, shortened: as §1
# Escherichia coli [31] = test: Antimicrobial activity against Escherichia coli at 5 ug after 24 hrs by disk diffusion method; format: functional; conditions: read-out: IZ; procedure, shortened: as §1
# Pseudomonas aeruginosa [32] = test: Antimicrobial activity against Pseudomonas aeruginosa at 5 ug after 24 hrs by disk diffusion method; format: functional; conditions: read-out: IZ; procedure, shortened: as §1
# Pseudomonas aeruginosa [33] = test: Antimicrobial activity against Pseudomonas aeruginosa by broth microdilution assay; format: functional; procedure, shortened: as §2
# Pseudomonas aeruginosa [34] = test: Antimicrobial activity against Pseudomonas aeruginosa at 25 ug after 24 hrs by disk diffusion method; format: functional; conditions: read-out: IZ; procedure, shortened: as §1
# Escherichia coli [35] = test: Antimicrobial activity against Escherichia coli by broth microdilution assay; format: functional; procedure, shortened: as §2
# Bacillus subtilis [36] = test: Antimicrobial activity against Bacillus subtilis at 20 ug after 24 hrs by disk diffusion method; format: functional; conditions: read-out: IZ; procedure, shortened: as §1
smiles,measurement,setting,value
c1ccc(C2c3ccccc3N[C@H]3c4cccn4C[C@@H]23)cc1 (stereo partly drawn),zone of inhibition at 25 µg/disc,Salmonella typhimurium [1],24 mm
same,zone of inhibition at 20 µg/disc,Klebsiella pneumoniae [2],34 mm
same,zone of inhibition at 15 µg/disc,Escherichia coli [3],18 mm
same,zone of inhibition at 20 µg/disc,Pseudomonas aeruginosa [4],22 mm
same,Activity,[5],Active
same,zone of inhibition at 25 µg/disc,Bacillus subtilis [6],9 mm
same,Activity,[7],Active
same,zone of inhibition at 25 µg/disc,Klebsiella pneumoniae [8],36 mm
same,MIC50,Klebsiella pneumoniae [9],2 µg/mL
same,MIC90,Klebsiella pneumoniae [9],32 µg/mL
same,zone of inhibition at 10 µg/disc,Bacillus subtilis [10],7 mm
same,zone of inhibition at 10 µg/disc,Escherichia coli [11],16 mm
same,zone of inhibition at 5 µg/disc,Salmonella typhimurium [12],10 mm
same,zone of inhibition at 10 µg/disc,Salmonella typhimurium [13],16 mm
same,MIC50,Salmonella typhi,1.64 µg/mL
same,MIC90,Salmonella typhi,2.5 µg/mL
same,zone of inhibition at 20 µg/disc,Salmonella typhimurium [14],22 mm
same,MIC50,Staphylococcus aureus [15],64 µg/mL
same,MIC90,Staphylococcus aureus [15],128 µg/mL
same,zone of inhibition at 15 µg/disc,Bacillus subtilis [16],6 mm
same,zone of inhibition at 5 µg/disc,Klebsiella pneumoniae [17],20 mm
same,zone of inhibition at 10 µg/disc,Pseudomonas aeruginosa [18],16 mm
same,zone of inhibition at 15 µg/disc,Staphylococcus aureus [19],13 mm
same,zone of inhibition at 20 µg/disc,Escherichia coli [20],20 mm
same,zone of inhibition at 5 µg/disc,Staphylococcus aureus [21],9 mm
same,zone of inhibition at 10 µg/disc,Klebsiella pneumoniae [22],26 mm
same,zone of inhibition at 25 µg/disc,Staphylococcus aureus [23],17 mm
same,zone of inhibition at 20 µg/disc,Staphylococcus aureus [24],14 mm
same,MIC50,Bacillus subtilis [25],2.5 µg/mL
same,MIC90,Bacillus subtilis [25],5 µg/mL
same,zone of inhibition at 15 µg/disc,Pseudomonas aeruginosa [26],17 mm
same,zone of inhibition at 25 µg/disc,Escherichia coli [27],23 mm
same,zone of inhibition at 15 µg/disc,Klebsiella pneumoniae [28],30 mm
same,zone of inhibition at 15 µg/disc,Salmonella typhimurium [29],18 mm
same,zone of inhibition at 10 µg/disc,Staphylococcus aureus [30],12 mm
same,zone of inhibition at 5 µg/disc,Escherichia coli [31],10 mm
same,zone of inhibition at 5 µg/disc,Pseudomonas aeruginosa [32],10 mm
same,MIC50,Pseudomonas aeruginosa [33],0.5 µg/mL
same,MIC90,Pseudomonas aeruginosa [33],32 µg/mL
same,zone of inhibition at 25 µg/disc,Pseudomonas aeruginosa [34],24 mm
same,MIC50,Escherichia coli [35],2 µg/mL
same,MIC90,Escherichia coli [35],4 µg/mL
same,zone of inhibition at 20 µg/disc,Bacillus subtilis [36],7 mm
